Compound activity (PubChem BioAssay)
HNF4A DNA FP: change in binding of human HNF4A to DNA, primary screen, biochemical, fluorescence polarization, FITC-DNA; 1 h; activity change, % at 10 µM; 0.3% of 360,000 active; in the data active = activity change above about 30%, passing the limit was not always enough
Target sequence (P41235 whole entry, looked up): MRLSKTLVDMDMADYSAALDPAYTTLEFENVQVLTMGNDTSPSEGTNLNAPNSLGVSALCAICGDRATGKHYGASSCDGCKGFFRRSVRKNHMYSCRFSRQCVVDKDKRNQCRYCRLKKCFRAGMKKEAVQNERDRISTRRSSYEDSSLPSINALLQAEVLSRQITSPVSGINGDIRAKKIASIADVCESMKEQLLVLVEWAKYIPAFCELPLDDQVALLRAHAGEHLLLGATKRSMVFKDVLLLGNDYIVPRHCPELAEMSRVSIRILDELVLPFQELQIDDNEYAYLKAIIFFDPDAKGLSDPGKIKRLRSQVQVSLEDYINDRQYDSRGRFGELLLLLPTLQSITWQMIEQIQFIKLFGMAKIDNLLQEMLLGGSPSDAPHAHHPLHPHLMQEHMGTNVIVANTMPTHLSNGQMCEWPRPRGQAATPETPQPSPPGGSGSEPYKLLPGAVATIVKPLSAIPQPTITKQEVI
CSN inh: inhibitors of CSN-mediated cullin deneddylation, primary screen, biochemical, fluorescence polarization, uHTS; COP9 signalosome complex subunit 5 (Homo sapiens), Q92905; Purified CSN, SCF-Nedd8-OG deneddylation; inhibition, % at 12.5 µM; 0.38% of 360,000 active;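 active = pattern-corrected inhibition above about 35%, with an unprinted fluorescence ratio check between 0.5 and 1.5, limit read from the data, passing the limit was not always enough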;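 note: 0% = enzyme with substrate and 100% = substrate without enzyme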
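Detection – fluorescence polarization · System – HEK293T-derived human Csn5 enzyme · Controls – substrate-only high control, full reaction low control · Timing – 90 min, room temperature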
Rpn11 inh: Rpn11 (PSMD14) deubiquitinase inhibitors, primary screen, biochemical, fluorescence polarization, uHTS; AID 588493, 2011; human 26S proteasome, Ub4-pepOG fluorescence polarization; 20S core pre-blocked with epoxomicin; 0.59% of 360,000 active; calls only at 20 µM; 26S proteasome non-ATPase regulatory subunit 14 (Homo sapiens), O00487;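 active = inhibition at 20 µM, scaled to each plate's controls, above about 33%, limit read from the data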
TPT1 inhibitor: Candida albicans TPT1 enzyme inhibitors, primary screen, biochemical, fluorescence polarization. tRNA 2'-phosphotransferase TPT1 (Candida albicans SC5314). recombinant caTPT1, FP RNA substrate dephosphorylation. AID 1962, 2009. 0.81% of 300,000 active. inhibition, % at 5 µM;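 active = inhibition above the mean of all tested compounds plus 3 SD, set per screening campaign, cut at about 24% in these data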;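 note: plate controls were DMSO alone for no effect and ferristatin control at 100 nM for full effect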
CRFR2-BP ag: agonists of CRF-BP/CRF-R2 complex, primary screen, cell-based, HEK293, calcium dye fluorescence, uHTS. activation, % at 13.2 µM. 0.46% of 350,000 active. calcium dye fluorescence (FLIPR); percent of saturating CRF peptide response. AID 588473, 2011. CRF-binding protein / CRF receptor 2 complex (human);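 active = activation of at least 50%, plus an integration ratio under a set limit after plate pattern correction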;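 note: plate controls were neutral control wells without compound for no effect and CRF at EC100 for full effect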
CRFBP-R2 block: antagonists of CRF-BP/CRF-R2 complex, primary screen, cell-based, HEK293, calcium dye fluorescence, uHTS; CRF-induced calcium fluorescence; inhibition, % at 11.8 µM; 0.59% of 350,000 active;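 active = inhibition of the ligand-induced calcium signal above about 50% at the single tested concentration, limit read from the data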
caTPT1 confirm: Candida albicans TPT1 inhibitors, confirmation, biochemical, fluorescence polarization, triplicate; shares compounds with TPT1 inhibitor; recombinant caTPT1, RNase T1 coupled; inhibition, % at 5 µM; 74% of 2,400 active; AID 2149, 2009;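 active = inhibition above the primary screen limit, the mean inhibition of all tested compounds plus 3 SD, cut at about 25% in these data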
RNase T1 inh: RNase T1 inhibitors, counter-screen for TPT1 inhibitor project, biochemical, fluorescence polarization | shares compounds with TPT1 inhibitor | RNase T1 cleavage, 1536-well | inhibition, % at 5 µM | 83% of 2,400 active | AID 2153, 2009;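 active = inhibition above the solvent-only control well mean plus 3 SD, limit set per screening run, cut at about 23% in these data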;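 note: plate controls were DMSO wells with enzyme for no effect and wells without RNase T1 for full effect; inhibitors block cleavage so intact labeled substrate keeps polarization high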
Target sequence (P00651 whole entry, looked up): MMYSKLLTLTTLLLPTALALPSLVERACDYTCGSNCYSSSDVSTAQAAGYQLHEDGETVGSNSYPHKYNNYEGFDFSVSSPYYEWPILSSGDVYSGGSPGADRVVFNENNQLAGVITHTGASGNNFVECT
* hit, by the source's call; i = inactive; / = no result shown. In the library only some 2.3% were active in any assay of this set; here they are far more common.

SMILES	HNF4A DNA FP	CSN inh	Rpn11 inh	TPT1 inhibitor	CRFR2-BP ag	CRFBP-R2 block	caTPT1 confirm	RNase T1 inh
Nc1ccc(C(=O)N/N=C/c2sc(N3CCOCC3)nc2-c2ccccc2)cc1	-1	2	i	-3	0	7	/	/
COc1ccccc1C=NN1C(=O)CSC1=S	-2	2	i	/	-3	25	/	/
N#C/C(=C\c1ccc(N2CCOCC2)o1)c1nc2ccccc2[nH]1	34	-21	/	182*	95*	-62	158*	144*
Oc1c(C=Nc2ccccc2)sc(=S)n1Cc1ccccc1	24	15	i	43*	5	11	43*	59*
O=c1[nH]c2cc3c(cc2cc1CN(Cc1cccs1)Cc1nnnn1Cc1ccco1)OCCO3	-3	3	i	31*	6	-13	11	15
Cc1ccc(S(=O)(=O)/N=C(/c2ccc(F)cc2)N2CCOCC2)cc1	0	2	i	-1	-2	-1	/	/
CN1/C(=C\C(=O)COc2ccc3c(c2)OCO3)C(C)(C)c2ccccc21	16	12	i	32*	2	18	34*	43*
C/C(=N/NC(=O)c1ccncc1)c1cc2ccc(O)cc2oc1=O	-89	-79	i	60*	191*	-38	-11	9
Cc1ccc(NC(=O)c2ncn(CCCNCC(C)c3ccccc3)n2)cc1C (stereo unspecified)	2	4	i	/	-4	-6	/	/
O=C(CN1CCN(C(=O)c2c(F)cccc2F)CC1)Nc1ccccc1C(F)(F)F	1	1	i	1	1	-8	/	/
CC(=O)N1CCOc2ccc(S(=O)(=O)N3CCC(C(=O)NCc4ccc(Cl)cc4)CC3)cc21	7	-3	i	/	0	3	/	/
CC(=O)Nc1ccc(/C=C2\Sc3ccccc3C2=O)cc1	4	-2	i	35*	1	-20	41*	46*
CCOC(=O)c1ccc(N=c2sc(C(=O)OC)cc(=O)n2Cc2ccco2)cc1	-1	1	i	2	1	-3	/	/
Cn1cccc1/C=C1/SC(=S)N(CC(=O)O)C1=O	81*	50*	/	89*	5	11	110*	120*
CCNc1cc2n(c(=O)n1)CCc1cc(OC)c(OC)cc1-2	0	3	i	3	0	-5	/	/
COc1ccc(N/C(C)=C/C(=S)Nc2ccccc2)cc1	-3	16	i	125*	-1	-46	10	13
CCN1CCN(c2c(/C=C3\SC(=S)N(Cc4ccco4)C3=O)c(C)c(C#N)c(=O)n2C)CC1	137	141	/	161*	90*	-95	181*	172*
COc1cccc(-n2nnc3c(=O)n(CC(=O)NC4CCCC4)cnc32)c1	-5	-3	i	2	0	-7	/	/
CCN(CC)c1ccc(/C=C(\C#N)C(N)=S)cc1	103	-76	/	104*	72*	-56	-3	10
COCCN1C(=O)/C(=C/c2ccc(N3CCCC3)cc2)SC1=S	128	104	/	133*	265*	-212	138*	131*
CCOC(=O)/C=C1\SCC(=O)N1Cc1nnc(-c2ccccc2Br)o1	31	17	i	31*	0	0	31*	40*
CN1CCc2c(sc(NC(=O)c3ccc(S(=O)(=O)N4CCc5ccccc54)cc3)c2C(N)=O)C1	/	/	/	34*	/	/	51*	63*
O=C(O)CSc1nc2ccc(Cl)cc2[nH]1	-1	-2	i	0	-1	2	/	/
CCOc1cc(N2CCOCC2)c(OCC)cc1NC(=O)c1ccc2ccccc2n1	2	-13	i	4	1	-57	/	/
CC(=O)N1c2c(cc(Br)cc2S(=O)(=O)NCc2ccccc2)CC1C (stereo unspecified)	0	4	i	-1	0	-3	/	/
SMILES	HNF4A DNA FP	CSN inh	Rpn11 inh	TPT1 inhibitor	CRFR2-BP ag	CRFBP-R2 block	caTPT1 confirm	RNase T1 inh
COc1cc(/C=C2/SC(=NCc3ccccc3)N(Cc3ccccc3)C2=O)ccc1O	4	6	i	16	0	1	/	/
Cc1c(N=N/C(C(=O)Nc2ccccc2)=C(/O)c2ccccc2)c(=O)n(-c2ccccc2)n1C	22	5	i	55*	8	-3	54*	67*
COc1cc(/C=C2\SC(=Nc3cccnc3)NC2=O)cc(OC)c1OC	8	12	i	52*	-1	-6	73*	84*
C/C(=N\Nc1ccc([N+](=O)[O-])cc1)c1ccc(N2CCOCC2)cc1	11	2	i	31*	13	-22	46*	53*
CC[C@H](C)/C=C(C)/C=C/C1=CC2=CC(=O)[C@]3(C)OC(=O)[C@@H](C(C)=O)[C@@H]3C2=CO1	4	12	i	27*	31	-6	29*	40*
Cc1ccc2nc(CC(O)(c3ccccc3)c3ccccc3)ccc2c1	3	1	i	/	0	25	/	/
CC(C)C[C@H](NC(=O)OC(C)(C)C)c1nnc(SCC(=O)Nc2ccc(Br)cc2)o1	-1	-2	i	0	3	-63	/	/
CCOC(=O)N1CCN(S(=O)(=O)c2ccc(C(=O)Nc3sc4c(c3C(N)=O)CCN(CC)C4)cc2)CC1	0	2	i	15	2	-6	/	/
C#CCSc1nc2[nH]ncc2c(=O)[nH]1	2	5	i	33*	1	-11	4	5
C=CCNc1nc(NCc2ccco2)nc(OCC)n1	-1	0	i	-4	-1	-6	/	/
Cc1ccc(N(CC(=O)NCc2ccc(F)cc2)S(=O)(=O)c2c(C)nn(C)c2C)cc1	0	-3	i	-2	-1	0	/	/
CC(C)Cn1cnc2c(SCc3ccccn3)nc(N)nc21	3	0	i	/	-3	17	/	/
CCOC(=O)c1c(NC(=S)Nc2cccc(C)c2)sc2c1CC(C)(C)SC2	4	-2	/	31*	2	1	26*	32*
CSCCC(NC(=O)c1ccco1)C(=O)NCc1ccc(F)cc1 (stereo unspecified)	0	-1	i	1	-1	9	/	/
